# Data as given in ChEMBL document CHEMBL1156509, “Survival in the presence of antifungals: genome-wide expression profiling of Aspergillus niger in response to sublethal concentrations of caspofungin and fenpropimorph” (2007).
# Active and inactive are the calls of the source. The calls are words filed in the database; no cut-off is given here.
# Columns and labels:
# Assay type in all cases: functional, organism-based
# Aspergillus niger [1] = assay: Antifungal activity against Aspergillus niger RD6.47 at 104.2 ug/mL by microtiter plate
# Method in brief: (§1)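 Reporter conidia (2×10^4 per well) were pre-grown 6 h at 37 °C in 2× CM in glass-bottom plates. An equal volume of a 2-fold dilution series (seven concentrations) was added, then 3 h at 30 °C. Medium was discarded and adherent germlings imaged. Growth inhibition was scored 0/1/2 from hyphal length.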
# Aspergillus niger [2] = assay: Induction of GFP tagged PagsA-H2B expression in Aspergillus niger RD6.47 at 104.2 ug/mL by fluorescence microscopy
# Method in brief: (§2)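 agsA promoter-GFP reporters, cytoplasmic (JvD1.1) or nuclear H2B-targeted (RD6.47). Germlings pre-grown 6 h at 37 °C in 2× CM, exposed 3 h at 30 °C to seven 2-fold dilutions. GFP levels were scored by fluorescence microscopy as 0 (basal), 1 (intermediate) or 2 (high). Controls: gpdA-H2B-GFP strain MA26.1 (positive), N402 (negative).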
# Aspergillus niger [3] = assay: Induction of GFP tagged PagsA expression in Aspergillus niger JvD1.1 at 104.2 ug/mL by fluorescence microscopy; method in brief: as §2
# Aspergillus niger [4] = assay: Antifungal activity against Aspergillus niger JvD1.1 at 104.2 ug/mL by microtiter plate; method in brief: as §1
Structure (SMILES),Activity (Aspergillus niger [1]),Activity (Aspergillus niger [2]),Activity (Aspergillus niger [3]),Activity (Aspergillus niger [4])
C[C@@H]1C[C@@H]([C@H](O)CC2CC(=O)NC(=O)C2)C(=O)[C@@H](C)C1,Active,inactive,inactive,Active
Cc1cc(C2CC2)nc(Nc2ccccc2)n1,–,Active,Active,–
Fc1ccc([C@]2(Cn3cncn3)O[C@H]2c2ccccc2Cl)cc1,inactive,inactive,inactive,inactive
